B1: tRNA (parent)
chain: GUUCCGUUGGCGUAAUGGUAACGCGUCUCCCUCCUAAGGAGAAGACUGCGGGUUCGAGUCCCGUACGGAACG

Variants of: B1
Test: yeast fitness, log relative to wild type (ln ratio); higher = fitter; tRNA-Arg(CCU), competitive growth, 37 C, 1 M NaCl
Procedure, shortened: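 In BY4742 missing the chromosomal gene, a combinatorial tRNA-Arg(CCU) variant library was maintained on a HIS3 centromeric plasmid. Selection ran ~6.5 generations (~26.5 h) in SC-HIS 1M NaCl at 37 °C, following 4 generations in SC-HIS at 30 °C, with three outputs per input and variant counts by 125 bp paired-end Illumina sequencing. Fitness is the natural log of a genotype's generations relative to the wild type's, with generations taken as inverse-variance-weighted, OD-scaled log2 output/input frequency.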

In order of rising “yeast fitness (ln)” value:
1. G1A U2G G6A C27U A43C C46U C66U A70U C71U  -0.645
2. G1A U2G G6A C66U A70G C71U  -0.578
3. C27U A43C C66A A69G A70U C71U  -0.513
4. G1A G6U C27U A69G A70U C71U  -0.505
5. G1A G6U C27U A43C C46U C66U A69G A70G C71U  -0.501
6. U2G G6A C27U C66A A69G A70U C71U  -0.499
7. G1A U2G G6U C27U A43C C46U A69G A70G C71U  -0.446
8. G1A U2G C27U A43C C66A C71U  -0.377
9. U2G G6U C27U C46U C66U A69G A70G C71U  -0.356
10. G1A G6U C27U A43C A70U  -0.331
11. G1A U2G A43C C66U A69G A70G  -0.328
12. U2G G6A C27U A43C C66U A69G A70U  -0.326
13. G1A G6A C27U A43C C66U A70G C71U  -0.323
14. G1A U2G G6A A43C C46U C66U A69G A70U  -0.306
15. U2C C27U C66U A69G C71U  -0.303
16. G6U A43C A70G  -0.296
17. G1A G6A C27U A43C C46U C66A A70G C71U  -0.293
18. U2C G6A C27U A43C C66U A69G A70G C71U  -0.293
19. G6U C27U C66A A70U C71U  -0.29
20. G1A U2C A43C A69G A70U C71U  -0.29
21. U2G C66U A69G A70U  -0.285
22. G1A G6U C27U A70G  -0.277
23. G1A U2G G6U C27U A69G C71U  -0.274
24. G1A U2G G6U C27U C46U C66U  -0.271
25. G1A U2G G6A A43C C46U A69G A70U C71U  -0.262
26. G1A U2G C27U A43C A69G A70G C71U  -0.262
27. G1A G6U A43C C46U C66U A70U  -0.259
28. G1A G6A A43C C66U A69G A70G  -0.253
29. G1A U2G G6A C46U A69G A70G  -0.251
30. G1A G6A A43C C66U A69G A70G C71U  -0.245
31. G1A U2G C27U C66A A70U C71U  -0.243
32. G1A G6A C66U A69G A70G  -0.235
33. G1A U2C G6U A43C C46U C66U A70U C71U  -0.235
34. G1A G6U C27U C46U C66A A70G  -0.233
35. U2G C27U C66U A69G  -0.231
36. G1A U2G A43C C66A C71U  -0.228
37. G1A U2G C27U A43C C46U C66A A70G C71U  -0.224
38. G6U C27U A69G  -0.222
39. A43C C66U A69G A70G C71U  -0.22
40. U2G G6U C27U A43C C66A A69G A70G  -0.219
41. U2C G6U C27U C66U A70G  -0.215
42. U2G C27U A43C C66U  -0.214
43. U2G C66U A69G C71U  -0.213
44. G6A C27U C71U  -0.204
45. G1A C27U A43C C66U A70U  -0.201
46. U2G G6U C46U C66U C71U  -0.2
47. G1A G6U A43C C46U C66A A69G C71U  -0.198
48. G6A C27U C46U C66U A69G A70U  -0.196
49. U2C A43C C46U C66U A69G A70U  -0.191
50. G6A A43C C46U C66U A70U  -0.183
51. G6A C46U A69G A70G  -0.18
52. G6A C46U A69G A70U  -0.176
53. G1A C27U A43C C66A A70G  -0.173
54. G1A U2C A43C C66U A70U  -0.169
55. U2G G6U C46U A70G C71U  -0.165
56. U2G A43C C46U C66A A70G C71U  -0.165
57. G1A U2G C46U A69G A70G  -0.163
58. G1A C46U C66U A69G A70U  -0.162
59. G1A U2G C46U C66U A70G C71U  -0.161
60. G1A C27U A43C C46U C66A A70U  -0.155
61. G1A C27U C46U C66U A70U  -0.154
62. G1A U2G C66A A70U C71U  -0.146
63. G6A C46U A69G A70G C71U  -0.146
64. G1A U2G G6A C46U C66U A69G A70U C71U  -0.141
65. G1A U2C G6U C46U C66A  -0.141
66. U2C C27U C46U C66U C71U  -0.132
67. G1A U2C C27U C46U A69G A70G  -0.122
68. G1A U2G C27U A43C C46U C66A  -0.106
69. U2G G6U A43C C46U  -0.106
70. U2C C27U C46U A69G C71U  -0.104
71. U2G G6A C46U C66A  -0.093
72. U2C A43C C46U C66U  -0.0687
73. U2G A43C C66A  -0.0672
74. U2G G6U C66A A70G  -0.0514
75. G1A U2C C46U  -0.0408
76. U2C G6A C27U C66U A70G C71U  -0.0401
77. U2C G6A C46U A70U  -0.0378
78. U2C C27U A43C C46U  -0.0298
79. G1A U2C C27U A43C A70G C71U  -0.0249
80. U2C C27U A43C C46U A69G A70G  -0.0239
81. G1A C46U  -0.0224
82. U2C G6A C46U C66U A69G A70G  -0.0132
83. G1A A43C C46U C71U  -0.00436

From the RNAGym collection of RNA variant scans (doi:10.1038/s41586-018-0170-7)
